# Assay outcomes (PubChem BioAssay)
# Hits are enriched below; roughly 4.5% of the tested compounds scored in any of these assays.
# TAAR1 antag: human TAAR1 antagonists, primary screen, Fluo-8 calcium fluorescence, CHO RD-HGA16 cells; inhibition, % at 3 µM; antagonist; Trace amine-associated receptor 1 (Homo sapiens), Q96RJ0; 360,000 compounds, 1.5% hits;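 active means inhibition above a per-plate cutoff, the mean inhibition of test compounds on that plate plus 3 SD, cut at about 49% in these data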;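 further: 0% = DMSO plus EC80 beta-PEA response and 100% = DMSO alone without agonist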
# Target sequence (Q96RJ0 whole entry, looked up): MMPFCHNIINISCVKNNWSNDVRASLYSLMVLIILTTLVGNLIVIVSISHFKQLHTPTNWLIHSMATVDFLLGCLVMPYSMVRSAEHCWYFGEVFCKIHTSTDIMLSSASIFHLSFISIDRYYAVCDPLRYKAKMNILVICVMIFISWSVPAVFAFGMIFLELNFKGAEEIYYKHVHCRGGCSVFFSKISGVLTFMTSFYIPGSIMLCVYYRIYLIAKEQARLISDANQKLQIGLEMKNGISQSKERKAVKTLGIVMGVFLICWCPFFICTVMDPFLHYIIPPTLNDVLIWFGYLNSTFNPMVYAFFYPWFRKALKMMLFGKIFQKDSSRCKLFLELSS
#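 Test system: hTAAR1-expressing CHO RD-HGA16 cells, Gα16-coupled; Probe or stimulus: EC80 β-phenethylamine stimulus; Compound dosing: single nominal final test compound concentration of 3 µM; Timing: 140 s kinetic read after compound, 140 s after agonist; Signal: Fluo-8 calcium-sensitive fluorescence; Measure: % inhibition of agonist calcium response; Controls: DMSO and EC80 PEA controls.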
# CHO parental Ca: ATP-evoked calcium signal inhibitors, parental CHO, primary screen, counter-screen for OX1R antagonist project, cell-based, fluorescence, Fluo-8 calcium dye; parental CHO-K1, ATP-induced calcium, Fluo-8 fluorescence; inhibition, % at 5.6 µM; 330,000 compounds, 0.63% hits;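 active means inhibition above that plate's mean sample inhibition plus 3 SD, cut at about 26% in these data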;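 further: 0% = ATP-challenged DMSO wells and 100% = DMSO wells without ATP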
#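 Material – parental CHO cells · Reagent – ATP stimulus · Compound – single nominal dose of 5.6 µM per compound · Detection – Fluo-8 fluorescence · Read-out basis – percent inhibition of calcium signal · Controls – ATP-challenged DMSO wells low, unchallenged DMSO wells high · Repeats – no replicates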
# TAAR1 ag: human TAAR1 agonists, primary screen, Fluo-8 calcium fluorescence, CHO RD-HGA16 cells | Trace amine-associated receptor 1 (Homo sapiens), Q96RJ0 | vehicle wells 0%, saturating PEA agonist 100% | activation, % at 3 µM | 360,000 compounds, 0.99% hits | AID 624467, 2012;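 active means activation above the mean activation of all test compounds in the run plus 3 SD, cut at about 38% in these data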
#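 Test system: RD-HGA16 (CHO) cells co-expressing Gα16 and hTAAR1; dosing: one-point dosing at 3 µM (nominal); timing: 17-24 h seeding, 75 min 37 °C dye, 30 min RT; signal: kinetic Fluo-8 calcium fluorescence; read-out basis: % activation relative to PEA EC100 response; controls: DMSO and PEA EC100; replicates: n 1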
# OX1R antag-1: OX1R (HCRTR1) antagonists, primary screen, fluorescence, CHO/OX1R cells, Fluo-8 calcium, orexin A; 330,000 compounds, 0.43% hits; inhibition, % at 5 µM; Fluo-8 calcium fluorescence;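 active means inhibition above its plate's threshold, mean inhibition of all tested compounds on the plate plus 3 SD, cut at about 37% in these data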;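 further: 0% = orexin A challenge wells and 100% = SB-334867-A antagonist wells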
# GPR7 antagonist: GPR7 receptor antagonists, primary screen, cell-based, fluorescence, single concentration; GPR7-expressing cells, fluorescence antagonist assay; Neuropeptides B/W receptor type 1 (Homo sapiens), P48145; inhibition, % at 4.4 µM; 290,000 compounds, 1.1% hits; in the data active means inhibition above about 16%, passing the limit was not always enough;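 further: cells stimulated with the agonist NPW; 0% = agonist with vehicle and 100% = vehicle without agonist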
# OX1R antag-2: antagonists of human orexin 1 receptor (OX1R). Orexin/Hypocretin receptor type 1 (Homo sapiens), O43613. OX1R-expressing cells, FRET antagonist read-out. inhibition, % at 6.6 µM. 330,000 compounds, 1.8% hits. AID 485270, 2010; in the data active means inhibition mostly above about 38%, no sharp cut-off; inactive means mostly below about 40%;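 further: 0% = agonist challenge alone and 100% = reference antagonist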
# TAAR1 nonsel count: nonselective antagonists in TAAR1 counter-screen cells, counter-screen for hTAAR1 antagonist project, cell-based, fluorescence, calcium; 2,400 compounds, 77% hits; shares compounds with TAAR1 antag; inhibition, % at 3 µM; counterscreen cell line, antagonist mode; in the data active means inhibition above about 22%;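 further: CHO-Ga16 host cells stimulated with ATP at an EC80 level; 0% = agonist EC80 plus vehicle and 100% = vehicle without agonist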
# TAAR1 ant conf: human TAAR1 antagonists, retest of hits, confirmation, cell-based, fluorescence; shares compounds with TAAR1 antag; TAAR1-expressing cells, fluorescence antagonist read-out; inhibition, % at 3 µM; 2,400 compounds, 40% hits; AID 651785, 2012; in the data active means inhibition above about 49%;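 further: CHO-Ga16 host cells challenged with agonist PEA near its EC80; 0% = agonist at EC80 plus vehicle and 100% = vehicle with no agonist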
# Ga16 nonsel ag: calcium activation in Ga16-expressing cells, counter-screen for TAAR1 antagonist project, cell-based, fluorescence | shares compounds with TAAR1 antag | 2,400 compounds, 18% hits | activation, % at 3 µM | agonist counterscreen | AID 651953, 2012; in the data active means activation above about 12%;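 further: 0% = vehicle wells and 100% = saturating stimulus response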
# TAAR1 ag counter: TAAR1 activation by candidate antagonists – cell-based, fluorescence, counter-screen for TAAR1 antagonist project | shares compounds with TAAR1 antag | hTAAR1 cell line, agonist mode | activation, % at 3 µM | 2,400 compounds, 2% hits | AID 651955, 2012; in the data active means activation above about 37%;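 further: CHO cells stably expressing TAAR1 with calcium dye readout; 0% = DMSO vehicle and 100% = full agonist response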
# Starred values were filed as active, the others as inactive; · = no result given.
SMILES,TAAR1 antag,CHO parental Ca,TAAR1 ag,OX1R antag-1,GPR7 antagonist,OX1R antag-2,TAAR1 nonsel count,TAAR1 ant conf,Ga16 nonsel ag,TAAR1 ag counter
COC(=O)c1ccc(OCC(=O)Nc2ccccc2C(=O)NC2CC2)cc1,62*,-7,18,2,·,9,30*,48,10,8
COc1ccc(-c2csc(N3CCN(c4cc(C)nc5ccccc45)CC3)n2)cc1OC,60*,-29,7,-37,2,29,27*,43,6,7
OCc1cn(-c2ccccc2)nc1-c1ccc(-c2nn(-c3ccccc3)cc2CO)cc1,54*,-10,21,-10,-8,4,41*,61*,12*,12
COc1ccc(-c2nn(-c3ccccc3)cc2/C=C/C(=O)N2CCOCC2)cc1OC,18,-10,10,-43,-17,16,·,·,·,·
CCc1ccc(Nc2n[n+](-c3ccccc3)c(-c3cc(OC)c(OC)cc3Br)s2)cc1,7,-13,15,-21,-3,1,·,·,·,·
O=C(c1cccc(C(=O)N2CCN(c3ccccc3F)CC2)c1)N1CCN(c2ccccc2F)CC1,68*,-12,11,-18,4,9,27*,36,9,5
Cc1ccc(C(=O)Nc2nnc(S(=O)(=O)Nc3ccccc3C)s2)cc1C,-22,-4,0,-8,1,23,·,·,·,·
COc1ccc(-n2c(-c3ccccc3)c[n+]3c2CCC3)cc1,-21,-1,8,9,-4,17,·,·,·,·
O=c1ccc2ccc(OCc3nnc(-c4ccccc4Br)o3)cc2o1,12,-24,23,-20,18,7,·,·,·,·
CCN=C1SC(C(=O)Nc2cccc(Br)c2)CC(=O)N1CC (stereo not drawn),75*,-11,22,-11,3,15,37*,63*,11,10
COc1ccc(-c2csc(N3CCN(c4cc5c(cc4Cl)nc(-c4ccncc4)n5CCOCCO)CC3)n2)cc1,50*,-19,13,-21,-1,18,34*,33,8,0
Cc1ccc(NC(=O)CCNC(=O)c2ccc(Br)cc2)cc1S(=O)(=O)N1CCOCC1,-8,-24,1,-21,·,19,·,·,·,·
CCOC(=O)c1nn(-c2ccccc2F)c(-c2ccccc2)c1C(=O)c1ccccc1,56*,-10,5,-9,-5,4,10,33,9,11
CC(=O)Nc1ccc(SCC(=O)c2c(N)n(Cc3ccccc3)c(=O)n(C)c2=O)cc1,77*,4,20,-14,-15,4,30*,44,13*,14
CCCCCCN1C=CC(=C2C(=O)c3ccccc3C2=O)C=C1,-3,-17,15,-16,-5,21,·,·,·,·
COc1ccc(-c2ccccc2C2Cc3nnccc3CN2)cc1 (stereo not drawn),0,·,4,·,·,·,·,·,·,·
